From ChEMBL document CHEMBL1649483, “Molecular analysis of the gyrA and gyrB quinolone resistance-determining regions of fluoroquinolone-resistant Clostridium difficile mutants selected in vitro” (2009)

Experiments:
Type in all cases: functional
[1] = tested on: Clostridioides difficile; experiment: Antimicrobial activity against Clostridium difficile CD5f harboring GyrB Ser416Ala mutant gene selected after 4 ug/ml of moxifloxacin by Etest method
[2] = tested on: Clostridioides difficile; experiment: Antimicrobial activity against Clostridium difficile C253D selected after 8 ug/ml of levofloxacin by Etest method
[3] = tested on: Clostridioides difficile; experiment: Antimicrobial activity against Clostridium difficile C253e selected after 4 ug/ml of moxifloxacin by Etest method
[4] = tested on: Clostridioides difficile; experiment: Antimicrobial activity against Clostridium difficile BI2F harboring GyrB Glu466Lys mutant gene selected after 8 ug/ml of levofloxacin by Etest method
Procedure, shortened: (§1)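 Stable in vitro-selected mutant tested for gatifloxacin susceptibility by Etest, per the manufacturer's instructions, with an 8 μg/ml breakpoint. For selection, the parent was grown in antibiotic-free brain heart infusion (BHI) for 24 h at 35°C under anaerobic conditions. […] Later steps used double the MIC. Stability was confirmed by three subcultures.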

[5] = tested on: Clostridioides difficile; experiment: Antimicrobial activity against Clostridium difficile BI2e harboring GyrB Arg447Lys and Asp426Asn mutant gene selected after 32 ug/ml of moxifloxacin by Etest method; procedure, shortened: as §1
[6] = tested on: Clostridioides difficile; experiment: Antimicrobial activity against Clostridium difficile BI2a harboring GyrB Arg447Lys mutant gene selected after 2 ug/ml of moxifloxacin by Etest method; procedure, shortened: as §1
[7] = tested on: Clostridioides difficile; experiment: Antimicrobial activity against Clostridium difficile C253F selected after 8 ug/ml of levofloxacin by Etest method
[8] = tested on: Clostridioides difficile; experiment: Antimicrobial activity against Clostridium difficile A422G harboring GyrA Thr82Ile and GyrB Leu451Phe mutant genes selected after 8 ug/ml of levofloxacin by Etest method; procedure, shortened: as §1
[9] = tested on: Clostridioides difficile; experiment: Antimicrobial activity against Clostridium difficile A422b selected after 2 ug/ml of moxifloxacin by Etest method; procedure, shortened: as §1
[10] = tested on: Clostridioides difficile; experiment: Antimicrobial activity against Clostridium difficile CD5 1-g harboring GyrA Ala92Glu and GyrB Ser416Ala mutant genes selected after 8 ug/ml of moxifloxacin by Etest method
[11] = tested on: Clostridioides difficile; experiment: Antimicrobial activity against Clostridium difficile CD5D harboring GyrB Ser416Ala mutant gene selected after 8 ug/ml of levofloxacin by Etest method
[12] = tested on: Clostridioides difficile; experiment: Antimicrobial activity against Clostridium difficile A422E harboring GyrB Leu451Phe mutant gene selected after 8 ug/ml of levofloxacin by Etest method; procedure, shortened: as §1
[13] = tested on: Clostridioides difficile; experiment: Antimicrobial activity against Clostridium difficile CD5c harboring GyrB Ser416Ala mutant gene selected after 2 ug/ml of moxifloxacin by Etest method
[14] = tested on: Clostridioides difficile; experiment: Antimicrobial activity against Clostridium difficile BI2f harboring GyrB Arg447Lys and Asp426Asn mutant gene selected after 32 ug/ml of moxifloxacin by Etest method; procedure, shortened: as §1
[15] = tested on: Clostridioides difficile; experiment: Antimicrobial activity against Clostridium difficile CD5B harboring GyrB Ser416Ala mutant gene selected after 4 ug/ml of levofloxacin by Etest method
[16] = tested on: Clostridioides difficile; experiment: Antimicrobial activity against Clostridium difficile CD5b harboring GyrB Ser416Ala mutant gene selected after 2 ug/ml of moxifloxacin by Etest method
[17] = tested on: Clostridioides difficile; experiment: Antimicrobial activity against Clostridium difficile 630D harboring GyrA Ala118Val mutant gene selected after 8 ug/ml of levofloxacin by Etest method; procedure, shortened: as §1
[18] = tested on: Clostridioides difficile; experiment: Antimicrobial activity against Clostridium difficile C253A selected after 4 ug/ml of levofloxacin by Etest method; procedure, shortened: as §1
[19] = tested on: Clostridioides difficile; experiment: Antimicrobial activity against Clostridium difficile C253F selected after 8 ug/ml of levofloxacin by agar dilution method
[20] = tested on: Clostridioides difficile; experiment: Antimicrobial activity against Clostridium difficile BI2E harboring GyrB Glu466Lys mutant gene selected after 8 ug/ml of levofloxacin by agar dilution method
[21] = tested on: Clostridioides difficile; experiment: Antimicrobial activity against Clostridium difficile C253 expressing tcdA and tcdB gene by agar dilution method
[22] = tested on: Clostridioides difficile; experiment: Antimicrobial activity against Clostridium difficile A422 expressing tcdA and tcdB gene by agar dilution method
[23] = tested on: Clostridioides difficile; experiment: Antimicrobial activity against Clostridium difficile A422E harboring GyrB Leu451Phe mutant gene selected after 8 ug/ml of levofloxacin by agar dilution method
[24] = tested on: Clostridioides difficile; experiment: Antimicrobial activity against Clostridium difficile CD5B harboring GyrB Ser416Ala mutant gene selected after 4 ug/ml of levofloxacin by agar dilution method
[25] = tested on: Clostridioides difficile; experiment: Antimicrobial activity against Clostridium difficile BI2e harboring GyrB Arg447Lys and Asp426Asn mutant gene selected after 32 ug/ml of moxifloxacin by agar dilution method
[26] = tested on: Clostridioides difficile; experiment: Antimicrobial activity against Clostridium difficile C253c selected after 2 ug/ml of moxifloxacin by agar dilution method
[27] = tested on: Clostridioides difficile; experiment: Antimicrobial activity against Clostridium difficile A422c selected after 2 ug/ml of moxifloxacin by agar dilution method
[28] = tested on: Clostridioides difficile; experiment: Antimicrobial activity against Clostridium difficile C253d selected after 4 ug/ml of moxifloxacin by agar dilution method
[29] = tested on: Clostridioides difficile; experiment: Antimicrobial activity against Clostridium difficile BI2c harboring GyrB Arg447Lys mutant gene selected after 2 ug/ml of moxifloxacin by agar dilution method
[30] = tested on: Clostridioides difficile; experiment: Antimicrobial activity against Clostridium difficile CD5i harboring GyrA Ala118Ser, Thr82Ala and GyrB Ser416Ala mutant genes selected after 8 ug/ml of moxifloxacin by agar dilution method
[31] = tested on: Clostridioides difficile; experiment: Antimicrobial activity against Clostridium difficile C253i harboring GyrA Ala118Ser mutant gene selected after 8 ug/ml of moxifloxacin by agar dilution method
[32] = tested on: Clostridioides difficile; experiment: Antimicrobial activity against Clostridium difficile BI2C selected after 4 ug/ml of levofloxacin by agar dilution method
[33] = tested on: Clostridioides difficile; experiment: Antimicrobial activity against Clostridium difficile A422d selected after 4 ug/ml of moxifloxacin by agar dilution method
[34] = tested on: Clostridioides difficile; experiment: Antimicrobial activity against Clostridium difficile BI2f harboring GyrB Arg447Lys and Asp426Asn mutant gene selected after 32 ug/ml of moxifloxacin by agar dilution method
[35] = tested on: Clostridioides difficile; experiment: Antimicrobial activity against Clostridium difficile A422G harboring GyrA Thr82Ile and GyrB Leu451Phe mutant genes selected after 8 ug/ml of levofloxacin by agar dilution method
[36] = tested on: Clostridioides difficile; experiment: Antimicrobial activity against Clostridium difficile CD5e harboring GyrB Ser416Ala mutant gene selected after 4 ug/ml of moxifloxacin by agar dilution method
[37] = tested on: Clostridioides difficile; experiment: Antimicrobial activity against Clostridium difficile A422f selected after 4 ug/ml of moxifloxacin by agar dilution method
[38] = tested on: Clostridioides difficile; experiment: Antimicrobial activity against Clostridium difficile CD5E harboring GyrB Ser416Ala mutant gene selected after 8 ug/ml of levofloxacin by agar dilution method
[39] = tested on: Clostridioides difficile; experiment: Antimicrobial activity against Clostridium difficile A422e selected after 4 ug/ml of moxifloxacin by agar dilution method
[40] = tested on: Clostridioides difficile; experiment: Antimicrobial activity against Clostridium difficile BI2a harboring GyrB Arg447Lys mutant gene selected after 2 ug/ml of moxifloxacin by agar dilution method

## COc1c(N2CCNC(C)C2)c(F)cc2c(=O)c(C(=O)O)cn(C3CC3)c12 (stereo not given) [GATIFLOXACIN]
[1]
  MIC: 0.75 µg/mL
[2]
  MIC: 1 µg/mL
[3]
  MIC: 1 µg/mL
[4]
  MIC: ≥ 32 µg/mL
[5]
  MIC: 6 µg/mL
[6]
  MIC: 1.5 µg/mL
[7]
  MIC: 1 µg/mL
[8]
  MIC: ≥ 32 µg/mL
[9]
  MIC: 1.5 µg/mL
[10]
  MIC: 3 µg/mL
[11]
  MIC: 2 µg/mL
[12]
  MIC: 2 µg/mL
[13]
  MIC: 0.75 µg/mL
[14]
  MIC: 6 µg/mL
[15]
  MIC: 0.5 µg/mL
[16]
  MIC: 0.75 µg/mL
[17]
  MIC: 3 µg/mL
[18]
  MIC: 0.5 µg/mL

## C[C@H]1COc2c(N3CCN(C)CC3)c(F)cc3c(=O)c(C(=O)O)cn1c23.C[C@H]1COc2c(N3CCN(C)CC3)c(F)cc3c(=O)c(C(=O)O)cn1c23.O [LEVOFLOXACIN]
[19]
  MIC: 2 µg/mL
[20]
  MIC: 16 µg/mL
[21]
  MIC: 2 µg/mL
[22]
  MIC: 2 µg/mL
[23]
  MIC: 2 µg/mL
[24]
  MIC: 1 µg/mL
[25]
  MIC: 64 µg/mL
[26]
  MIC: 4 µg/mL
[27]
  MIC: 4 µg/mL
[28]
  MIC: 4 µg/mL
[29]
  MIC: 8 µg/mL
[30]
  MIC: 64 µg/mL
[31]
  MIC: 64 µg/mL
[32]
  MIC: 1 µg/mL
[33]
  MIC: 4 µg/mL
[34]
  MIC: 64 µg/mL
[35]
  MIC: 64 µg/mL
[36]
  MIC: 2 µg/mL
[37]
  MIC: 4 µg/mL
[38]
  MIC: 2 µg/mL
[39]
  MIC: 4 µg/mL
[40]
  MIC: 8 µg/mL
